Ecoli WT expand: E. coli BW25113 growth inhibition, expanded screen; OD600 absorbance; growth inhibition, % at 100 µM; AID 710; 98,000 compounds, 0.15% hits;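 active = growth inhibition above about 50% at one test dose, limit read from the data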;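 note: growth measured after 20 h incubation at 37 °C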
PostGolgi ctrl: inhibits growth of the yeast control strain. 98,000 compounds, 5% hits. AID 738. inhibition, % at 10 µM. efflux-deficient yeast background strain, growth absorbance A615, 16 h
PostGolgi yeast: growth inhibition of a yeast mutant, post-Golgi transport screen; AID 739; post-Golgi transport phenotypic cell assay; inhibition, % at 10 µM; 98,000 compounds, 0.9% hits;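 note: yeast cells grown in 1536-well plates; yeast grown about 18 h at 30C before absorbance read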
Ecoli tolC: E. coli tolC mutant growth inhibition; E. coli BW25113 tolC mutant growth, OD615; 65,000 compounds, 2.2% hits; growth inhibition, % at 10 µM (by protocol);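 active = growth inhibition at or above a cutoff equal to the mean over every tested compound plus 3 SD, cut at about 60% in these data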;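 note: growth measured after 20 h incubation at 37 °C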
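System: E. coli ΔtolC::kan strain BW25113; Buffer or medium: LB broth supplemented with 50 µg/mL kanamycin; Compound: 10 µM final, single dose; Incubation: bacterial growth with compound for 20 h at 37 °C; Signal: A615 absorbance measurement; Evaluation: growth inhibition in percent.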
Cav32 inh: blocks human Cav3.2 T-type calcium channel; O95180; B-score at 10 µM; Cav3.2-expressing cells, Fluo-4 calcium fluorescence FDSS; active compounds read low; 100,000 compounds, 4% hits; AID 449739;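 active = single-dose well whose peak fluorescence ratio is a statistical outlier from its plate by either plate-standardised score or position-corrected B-score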
* marks the source's active call; other numbers are inactive results; x = no result shown. Compounds with a hit are over-represented: about 8.4% of the library has one in this group of screens. Cut-off read from the data, not from the text of the source, unless noted: active = inhibition above about 30%; inactive = the rest.

SMILES	Ecoli WT expand	PostGolgi ctrl	PostGolgi yeast	Ecoli tolC	Cav32 inh
CC(NC(=O)CCSc1nc(-c2ccco2)cc(C(F)(F)F)n1)c1ccccc1 (stereo not drawn)	-11	23	-2	x	-6*
CN(C)S(=O)(=O)c1cccc(-c2nnc(SCc3ccc4c(c3)OCCO4)o2)c1	-10	11	-2	5	0.12
O=C(NC1CC1)C1=C[C@@H](c2ccc(Br)cc2)C[C@@H](OCc2ccc(CO)cc2)O1	x	x	x	x	0.32
Cc1cc(C)cc(-n2nnc(C(=O)NCc3ccc4c(c3)OCO4)c2N)c1	-8	31*	-3	44	-5.4*
OCCN(CCO)c1nc(N2CCCCC2)c2nc(N(CCO)CCO)nc(N3CCCCC3)c2n1	x	x	x	100*	x
CCCCC1CC1C(=O)Nc1ccc(OC)c(OC)c1 (stereo not drawn)	-1	37*	-10	6	-0.61
Cc1csc(NC(=O)C(Cc2ccccc2)n2cccc2)n1 (stereo not drawn)	5	18	-1	17	-4.9*
Cc1sc2nc(SCC(=O)N(CCO)CCO)n(C3CCCCC3)c(=O)c2c1C	-2	13	2	-12	-0.59
Cc1cccc(NC(=O)Cc2cccs2)n1	7	10	2	x	0.58
COc1cccc(OCCNc2cc(N3CCCCC3)ccc2[N+](=O)[O-])c1	-7	12	-6	x	-4.1*
C#CCOC(=O)Nc1ccc(=O)n(Cc2c(Cl)cccc2Cl)c1	1	5	-1	x	0.41
O=C(N/N=C/c1cccs1)c1cc(-c2ccc3ccccc3c2)n[nH]1	-21	59*	-3	x	-0.03
Fc1ccc(CNC(=S)Nc2ccc(Cl)cc2)cc1	6	5	-5	x	-4.3*
CC1(C)CC(=O)C2=C(C1)OC(N)=C(C#N)C21C(=O)N2CCCc3cccc1c32 (stereo not drawn)	-2	34*	-6	-5	0.05
CCOC(=O)CCS(=O)(=O)c1nc(-c2ccccc2)cc(C(F)(F)F)n1	-7	73*	-6	43	0.33
COc1ccc(-c2nn(CC(=O)Nc3ccc(Cl)c(Cl)c3)c(=O)c3ccccc23)cc1	-6	32*	7	x	-1.8
O=C1c2ccccc2C(=O)N1n1c(=O)[nH]c2ccccc2c1=O	4	12	-14	-16	1.9
C#CCOC(=O)CCCNc1ccc([N+](=O)[O-])cc1[N+](=O)[O-]	1	3	5	x	-1.3
COc1ccc(C(=O)NC(NC(=S)Nc2ccc(S(N)(=O)=O)cc2)C(Cl)(Cl)Cl)cc1 (stereo not drawn)	16	15	-2	x	0.75
CCOC(=O)c1ccc(CNC(=O)Cn2nnc(-c3ccc(C)cc3)n2)o1	-1	12	-4	-15	-1.6
Cc1nc(CCN2C(=O)c3ccccc3C2=O)cs1	-1	10	5	x	0.52
COC(=O)c1scc(C)c1NC(=O)C1CCCCC1	-1	8	1	x	0.021
CSc1ccc(S(=O)(=O)NCCSC(C)(C)C)cc1	7	8	-8	x	-2.3
CN(C)CCCN1C(=O)c2oc3ccc(F)cc3c(=O)c2C1c1cccnc1 (stereo not drawn)	-11	6	-3	-12	0.62
CCOC(=O)C1(N(CC)CC)Sc2cc(C)ccc2NC1=O (stereo not drawn)	6	18	-7	72*	x
SMILES	Ecoli WT expand	PostGolgi ctrl	PostGolgi yeast	Ecoli tolC	Cav32 inh
Cc1c(NC(=O)c2noc3c2CCc2ccccc2-3)c(=O)n(-c2ccccc2)n1C	x	x	x	-2	-1.2
CCc1nc(SCC(=O)N2CCN(c3ccccc3)CC2)c2c(=O)n(C)c(=O)n(C)c2n1	x	x	x	-15	0.079
CC1(C)Cc2c(C#N)c(SCC(=O)c3ccccc3)nc(N3CCOCC3)c2CO1	-15	7	-5	14	x
N#Cc1nc(COc2ccc(Cl)cc2)oc1N1CCCCCC1	-1	45*	-2	66*	-5*
CCN(Cc1ccccc1)C(c1ccccn1)c1nnnn1C1CCCCC1 (stereo not drawn)	x	x	x	x	-4*
CCN1C(=O)c2cccc3c(S(=O)(=O)Nc4ccccn4)ccc1c23	1	11	14	15	0.4
OCCCc1nc2n(n1)C(c1cccs1)C=C(c1ccc(Br)cc1)N2 (stereo not drawn)	-2	19	-12	x	-7.9*
COc1ccc(C2Nc3ccccc3C(=O)N2Cc2ccco2)cc1COc1ccccc1F (stereo not drawn)	-11	16	-19	x	-5.2*
Cc1ccc(-c2cc(=O)[nH]c3ccccc23)cc1	x	x	x	x	0.16
CC1(C)CC[C@@]23CC[C@]4(C)[C@@](OC2=O)(C3C1)[C@H]1O[C@H]1C1[C@@]2(C)CC[C@H](O)C(C)(C)C2CC[C@]14C (stereo partly drawn)	x	x	x	x	0.027
Cc1ccc(N2C(=O)N(CC(=O)NC(c3ccccc3)c3ccccc3)C(=O)C2C)cc1 (stereo not drawn)	-14	3	18	x	-10*
COc1ccc([N+](=O)[O-])cc1C1NN=C(c2ccccc2O)S1 (stereo not drawn)	25	12	-1	x	-3.7*
COc1ccc(S(=O)(=O)Nc2ccccc2C(=O)NCc2ccco2)cc1Br	4	1	1	83*	-3.8*
COc1cc(OC)c(-c2nn3c(-c4ccco4)nnc3s2)cc1OC	0	34*	4	19	2.3
C=CCN1C(=O)C(C)(C)Nc2ccccc21	1	-3	-3	-26	0.42
O=C(c1nn(Cc2ccccc2)c(=O)c2ccccc12)N1CCN(c2ccccn2)CC1	-4	18	14	8	-5.6*
CCOC(=O)C1CSC(CC(=O)Nc2ccc(Cl)c(Cl)c2)C(=O)N1 (stereo not drawn)	13	2	-5	x	-2.4
Oc1ccc(Br)cc1-c1nc2cnccn2c1NC1CCCC1	-7	63*	6	97*	-2.8
Cc1ccc(/C(COc2ccccc2O)=N\O)cc1	8	6	3	0	-2.7
Cc1cc(C)nc(N2CCC(C(=O)Nc3cccc(C(F)(F)F)c3)CC2)n1	-8	23	2	-2	-4.2*
COc1ccc(N2CCN(C(CNS(=O)(=O)c3cc(F)ccc3F)c3cccnc3)CC2)cc1 (stereo not drawn)	-1	-2	-1	9	x
Cc1noc(C)c1C(=O)OCC(=O)Nc1cc(Cl)ccc1Oc1ccccc1	-7	38*	1	x	-2.3
CCn1c(COc2ccccc2C)nnc1SCC(=O)CC(=O)Nc1ccccc1	16	5	12	24	-5*
CCOc1cc(/C=C2/SC(=O)N(CC(=O)N3CCc4ccccc4C3)C2=O)ccc1OCC(=O)O	-1	20	-9	x	0.13
COc1cccc(OCc2cc(/C=N/NC(=O)c3ccn[nH]3)ccc2OC)c1	-3	33*	-1	x	-1.3
COc1ccc(OCCSc2nnc(CC(=O)Nc3cccc(Cl)c3Cl)n2C)cc1	19	-1	16	x	-4*
O=C(N/N=C/c1ccco1)c1cc(-c2ccc3ccccc3c2)n[nH]1	-22	43*	13	x	x
